Tests used:
[1] = molecular target: Protein kinase C, PKC; classical (Rattus norvegicus, UniProt P05696+P68403+P63319); assay: Inhibition of protein kinase C was evaluated as Inhibitory concentration; format: protein assay
Outline: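 Rat brain PKC; procedure as in earlier work; triplicate points per assay; IC50 is the mean of at least two independent assays.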

[2] = Inhibition of protein kinase A was evaluated as Inhibitory concentration
Outline: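 PKA from bovine heart; procedure as in earlier work; triplicate points per assay; IC50 is the mean of at least two independent assays.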

[3] = Inhibition of human neutrophil protein kinase C (PKC)
[4] = molecular target: Protein kinase C, PKC; classical/novel; assay: Antagonistic effect on TPA-stimulated CD3 down-regulation in T-cells; format: functional
Outline: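 Procedure as in earlier work; TPA-stimulated CD3 down-regulation in T-cells; triplicate points per assay; IC50 is the mean of at least two independent assays.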

[5] = Inhibition of rat liver casein kinase II
[6] = (§1) Inhibition of rabbit muscle phosphorylase kinase (PhK); parameters: species or system Oryctolagus cuniculus
Outline: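 Rabbit muscle phosphorylase kinase; procedure as in earlier work; triplicate points per assay; IC50 is the mean of at least two independent assays.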

[7] = Inhibition of human platelet protein kinase C (PKC)
[8] = molecular target: cAMP-dependent protein kinase (PKA) (Homo sapiens, UniProt P22694+P17612+P22612); assay: Inhibition of human neutrophil protein kinase A (PKA); format: protein assay
Protein kinase C (PKC) = assay: Inhibition of protein kinase C (PKC) of rat brain
[9] = Antagonistic effect on allogenic mixed lymphocyte reaction; format: functional
Outline: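 Allogeneic mixed lymphocyte reaction run by a published method; triplicate points per assay; IC50 is the mean of at least three independent assays.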

[10] = molecular target: Tyrosine-protein kinase Lck (Homo sapiens, UniProt P06239); assay: Inhibition of human p56 lck
Tyrosine-protein kinase Lck, sequence (P06239 whole entry): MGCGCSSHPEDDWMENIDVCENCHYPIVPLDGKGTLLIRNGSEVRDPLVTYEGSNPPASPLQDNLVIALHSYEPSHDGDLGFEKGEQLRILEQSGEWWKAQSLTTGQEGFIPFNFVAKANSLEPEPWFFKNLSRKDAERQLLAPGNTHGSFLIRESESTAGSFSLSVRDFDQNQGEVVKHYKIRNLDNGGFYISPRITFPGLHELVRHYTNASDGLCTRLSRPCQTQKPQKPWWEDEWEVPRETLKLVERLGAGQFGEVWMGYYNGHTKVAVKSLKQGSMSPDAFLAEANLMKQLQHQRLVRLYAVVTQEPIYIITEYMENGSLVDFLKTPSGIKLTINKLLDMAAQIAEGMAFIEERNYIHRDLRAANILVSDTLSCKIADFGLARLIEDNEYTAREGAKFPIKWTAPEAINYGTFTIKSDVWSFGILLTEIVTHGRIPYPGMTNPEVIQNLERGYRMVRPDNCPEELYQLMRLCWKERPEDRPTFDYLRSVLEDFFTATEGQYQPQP

Homo sapiens = species: Homo sapiens; assay: Inhibition of TPA-stimulated 47-kDa protein phosphorylation in platelets; format: functional
Outline: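 Procedure as in earlier work; TPA-stimulated 47-kDa protein phosphorylation in platelets; triplicate points per assay; IC50 is the mean of at least three independent assays.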

[11] = molecular target: Proto-oncogene tyrosine-protein kinase Src (Homo sapiens, UniProt P12931); assay: Inhibition of human p60 c-src
Proto-oncogene tyrosine-protein kinase Src, sequence (P12931 2-536 limits assumed): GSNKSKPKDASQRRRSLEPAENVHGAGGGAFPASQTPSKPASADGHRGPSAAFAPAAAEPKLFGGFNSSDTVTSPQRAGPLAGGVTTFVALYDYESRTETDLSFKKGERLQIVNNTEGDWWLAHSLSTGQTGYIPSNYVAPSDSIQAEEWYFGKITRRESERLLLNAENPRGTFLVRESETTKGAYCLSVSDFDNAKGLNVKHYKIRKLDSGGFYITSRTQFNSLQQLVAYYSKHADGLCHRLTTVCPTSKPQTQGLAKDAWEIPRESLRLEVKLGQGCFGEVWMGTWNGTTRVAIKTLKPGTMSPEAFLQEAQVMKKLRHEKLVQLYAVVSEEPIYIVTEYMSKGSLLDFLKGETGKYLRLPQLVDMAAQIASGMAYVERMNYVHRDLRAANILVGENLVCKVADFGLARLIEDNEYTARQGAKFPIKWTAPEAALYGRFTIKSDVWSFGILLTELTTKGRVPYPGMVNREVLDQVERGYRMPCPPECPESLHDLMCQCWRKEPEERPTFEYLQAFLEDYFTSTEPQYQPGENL
Outline: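 Human p60c-src (20 units) with angiotensin II substrate (60 µg), 10 µM [γ-32P]ATP, 10 mM MgCl2, in 50 mM HEPES, 0.1 mM EDTA, 0.015% Brij 35, pH 7.5; final DMSO 10%. Incubated 60 min at 30 °C, stopped with 40 mM EDTA. Aliquots spotted on phosphocellulose paper, washed with orthophosphoric acid, counted by liquid scintillation.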

[12] = as §1; parameters: species or system Oryctolagus cuniculus; remark: listed apart in the source

Structure (SMILES) | IC50 [1] [nM] | IC50 [2] [nM] | also measured
CNCC1CCn2c(c(C3=C(c4cn(C)c5ccccc45)C(=O)NC3=O)c3ccccc32)C1.Cl (stereo not drawn) | 9.8 | 4800 | –
Cn1cc(C2=C(c3c4n(c5ccccc35)CC[C@H](CN)C4)C(=O)NC2=O)c2ccccc21 | 4.1 | 12100 | –
CN[C@@H]1C[C@H]2O[C@@](C)([C@@H]1OC)n1c3ccccc3c3c4c(c5c6ccccc6n2c5c31)C(=O)NC4 [STAUROSPORINE] | – | – | IC50 [3]: 2.5 nM
Cn1cc(C2=C(c3c4n(c5ccccc35)CCCC4)C(=O)NC2=O)c2ccccc21 | 155 | 23000 | –
Cn1cc(C2=C(c3c4n(c5ccccc35)CCC(CN)C4)C(=O)NC2=O)c2ccccc21 (stereo not drawn) | 7.6 | 2800 | IC50 [4]: 600 nM; IC50 [5]: > 100000 nM; IC50 [6]: 1300 nM; IC50 [3]: 4.8 nM; IC50 [7]: 12 nM; IC50 [8]: 1200 nM; IC50 (Protein kinase C (PKC)): 7.6 nM; IC50 [9]: 470 nM; IC50 [10]: > 100000 nM; IC50 (Homo sapiens): 460 nM; IC50 [11]: > 100000 nM
Cn1cc(C2=C(c3c4n(c5ccccc35)CC(CN)C4)C(=O)NC2=O)c2ccccc21 (stereo not drawn) | 14 | 3900 | –
Cn1cc(C2=C(c3c4n(c5ccccc35)CC(CN)CC4)C(=O)NC2=O)c2ccccc21 (stereo not drawn) | 15 | 1100 | –
Cn1cc(C2=C(c3c4n(c5ccccc35)CCC(N)C4)C(=O)NC2=O)c2ccccc21 (stereo not drawn) | 110 | 3300 | –
Cn1cc(C2=C(c3c4n(c5ccccc35)CCNC4)C(=O)NC2=O)c2ccccc21 | 540 | 3200 | –
Cl.Cn1cc(C2=C(c3c4n(c5ccccc35)CC(CCN)CC4)C(=O)NC2=O)c2ccccc21 (stereo not drawn) | 23 | 4500 | –
Cn1cc(C2=C(c3c4n(c5ccccc35)CCCCC4)C(=O)NC2=O)c2ccccc21 | 450 | > 100000 | –
Cn1cc(C2=C(c3c4n(c5ccccc35)CCC4)C(=O)NC2=O)c2ccccc21 | 210 | 68000 | –
Cn1cc(C2=C(c3cn(CCCN)c4ccccc34)C(=O)NC2=O)c2ccccc21 | 75 | – | –
Cn1cc(C2=C(c3c4n(c5ccccc35)CCCC(CN)C4)C(=O)NC2=O)c2ccccc21 (stereo not drawn) | 272 | 34000 | –
Cn1cc(C2=C(c3c4n(c5ccccc35)CCC(CN)CC4)C(=O)NC2=O)c2ccccc21 (stereo not drawn) | 16.5 | 2600 | –
Cn1cc(C2=C(c3c4n(c5ccccc35)CC(CN)CCC4)C(=O)NC2=O)c2ccccc21 (stereo not drawn) | 400 | 12800 | –
Cn1cc(C2=C(c3c4n(c5ccccc35)CC[C@@H](CN)C4)C(=O)NC2=O)c2ccccc21 | 10 | 900 | –
Cn1cc(C2=C(c3c4n(c5ccccc35)CC(N)CC4)C(=O)NC2=O)c2ccccc21 (stereo not drawn) | 135 | 4100 | –
Cn1cc(C2=C(c3c4n(c5ccccc35)CCC(N)CC4)C(=O)NC2=O)c2ccccc21 (stereo not drawn) | 100 | 2400 | –
Cn1cc(C2=C(c3c4n(c5ccccc35)CCC(CCN)C4)C(=O)NC2=O)c2ccccc21 (stereo not drawn) | 47 | 24000 | –
CN(C)CC1CCn2c(c(C3=C(c4cn(C)c5ccccc45)C(=O)NC3=O)c3ccccc32)C1.Cl (stereo not drawn) | 42 | 8600 | IC50 [5]: > 100000 nM; IC50 [12]: 1100 nM; IC50 [3]: 32 nM; IC50 [7]: 45 nM; IC50 [8]: 5900 nM; IC50 (Protein kinase C (PKC)): 42 nM; IC50 [9]: 540 nM; IC50 [10]: > 100000 nM; IC50 (Homo sapiens): 950 nM; IC50 [11]: > 100000 nM
Cn1cc(C2=C(c3c4n(c5ccccc35)CCC(C[N+](C)(C)C)C4)C(=O)NC2=O)c2ccccc21 (stereo not drawn) | 49 | 92500 | –
